Cneo AK release – causes C. neoformans cell lysis; adenylate kinase release luminescence, 4 h; normalised: neutral wells 0, clomiphene wells 100; lysis activity, % at 15 µM; 360,000 tested, 0.2% active; AID 651654;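 active means mean lysis activity across replicates of at least 80%, whatever share of replicates individually reach that level; inactive means mean lysis activity below 80%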
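Assay system: C. neoformans cells. Amount: yeast cell density of 5 × 10^6 cells/mL. Technique: AK luminescence. Buffer or medium: YPD. Times: static 4 h at 37 °C with compound, 1 h detection. Dosing: single-point compound dose. Read-out: lysis from increased AK signal.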
rRNA inh HTS – selective bacterial rRNA inhibition in E. coli. E. coli WT GFP vs humanized-ribosome RFP mutants, fluorescence, 24 h; stronger effect = lower value; DMSO median 0, no signal -100. 350,000 tested, 1.6% active. GFP signal change (wild-type ribosome), % (test concentration not listed);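 active means significant combined selectivity score with lowered wild-type GFP, culture density cut under 30%, mutant RFP and density less affected; inactive means any of these conditions unmet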
S100A4 inh HTS – inhibitors of human S100A4 binding to myosin IIA peptide. inhibition, % at 10.7 µM. S100A4/TAMRA-MyoIIA peptide fluorescence polarization. P26447. AID 652163. 360,000 tested, 0.14% active;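 active means mean inhibition of at least 70% across replicates, with every replicate also reaching that level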
Target sequence (P26447 whole entry, looked up): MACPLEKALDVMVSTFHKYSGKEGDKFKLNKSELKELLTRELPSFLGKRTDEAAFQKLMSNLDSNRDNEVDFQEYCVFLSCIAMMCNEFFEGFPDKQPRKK
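Material: human S100A4 monomer with TAMRA-labelled myosin IIA peptide; buffer or medium: HEPES pH 7.2 with CaCl2, KCl, NaCl, DTT, Triton; compound dosing: one concentration per compound; schedule: 5 min incubation before reading; benchmarks: neutral control DMSO, positive control TFP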
SIRT5 inh – sirtuin-5 (human) deacylase inhibition | Q9NXA8 | inhibition, % at 15 µM | 330,000 tested, 1.1% active | Purified SirT5, succinyl-peptide AMC, trypsin-coupled fluorescence; in the data active means inhibition above about 15%
Target sequence (Q9NXA8 whole entry, looked up): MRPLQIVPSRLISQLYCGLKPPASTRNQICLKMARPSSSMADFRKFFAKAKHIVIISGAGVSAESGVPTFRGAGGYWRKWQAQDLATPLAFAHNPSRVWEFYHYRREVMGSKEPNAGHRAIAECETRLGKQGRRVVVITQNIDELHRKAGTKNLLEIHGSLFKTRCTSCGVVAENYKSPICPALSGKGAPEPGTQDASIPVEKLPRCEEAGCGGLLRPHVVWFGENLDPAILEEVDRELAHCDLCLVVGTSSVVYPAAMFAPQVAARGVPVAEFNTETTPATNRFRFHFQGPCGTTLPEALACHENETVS
Statin myotox sup – suppression of simvastatin myotoxicity. C2C12 myotubes + simvastatin, ATP luminescence, 48 h; scaled: DMSO 0, geranylgeraniol control 100. rescue of ATP level, % at 7.49 µM. 330,000 tested, 0.78% active. AID 602340;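 active means mean ATP rescue above about 67%, or every replicate alone reaching that limit, limit read from the data, passing the limit was not always enough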;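 further: myotubes were challenged with 10 µM simvastatin during compound exposure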
PGC1a acetyl inh – PGC1a acetylation modulation, inhibitor mode; 350,000 tested, 0.17% active; inhibition, % at 15.6 µM; U2OS PGC1a acetylation, AlphaScreen anti-acetyl-lysine; with virally co-expressed GCN5 acetyltransferase;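 active means every replicate shows inhibition of at least 40%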;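 further: 0% = neutral control wells and 100% = positive control wells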
* = called active by the depositor. Only some compounds are listed: those with a hit (about 3% of all), similar ones and a draw of the others.

For COc1ccc(S(=O)(=O)N(C)C[C@@H]2OCCCC[C@@H](C)Oc3ccc(NC(=O)CCCN(C)C)cc3C(=O)N([C@@H](C)CO)C[C@H]2C)cc1 the results were Cneo AK release 1, rRNA inh HTS 2, S100A4 inh HTS -1, SIRT5 inh -7 and PGC1a acetyl inh 6.
`CCOC(=O)c1nnc(-c2ccccc2)o1` gave Cneo AK release 3, Statin myotox sup -3 and PGC1a acetyl inh 8.
CC(C)C#Cc1cnc2c(c1)C(=O)N([C@@H](C)CO)C[C@H](C)[C@H](CN(C)C(=O)c1cnccn1)O2 was read as Cneo AK release 7, rRNA inh HTS 2, S100A4 inh HTS 6, SIRT5 inh 3, Statin myotox sup 8 and PGC1a acetyl inh -5.
For Cc1sc(NC(=O)CSc2n[nH]c(N)n2)c(C#N)c1C the results were Cneo AK release -1, rRNA inh HTS -9, S100A4 inh HTS -8, SIRT5 inh 16*, Statin myotox sup 1 and PGC1a acetyl inh -11.
For CCC(C)[C@H](NS(=O)(=O)c1ccc(F)cc1Br)C(=O)OC (stereo partly drawn) the results were Cneo AK release 7, rRNA inh HTS -19, S100A4 inh HTS -1, Statin myotox sup 3 and PGC1a acetyl inh -24.
`O=C(C[C@@H]1CC[C@@H](NC(=O)C2CC2)[C@@H](CO)O1)NCc1ccncc1` gave Cneo AK release -1, rRNA inh HTS -1, S100A4 inh HTS 9, SIRT5 inh 3, Statin myotox sup 4 and PGC1a acetyl inh -11.
For C[C@H](CO)N1C[C@H](C)[C@H](CN(C)C(=O)c2ccccn2)Oc2cc(C#Cc3ccccc3)ccc2S1(=O)=O the results were Cneo AK release 2, rRNA inh HTS -9, S100A4 inh HTS 4, SIRT5 inh 5, Statin myotox sup -48 and PGC1a acetyl inh -9.
O=C(Cc1ccc(Cl)cc1)NCCc1ccc(F)cc1 was read as Cneo AK release 2, rRNA inh HTS -24*, S100A4 inh HTS 2, SIRT5 inh 5 and PGC1a acetyl inh 0.
`CCOC(=O)C1=CN(Cc2cccc(I)c2)S(=O)(=O)N(C)C1C` (stereo not drawn) gave Cneo AK release -3, rRNA inh HTS -24, S100A4 inh HTS -2, SIRT5 inh -7 and Statin myotox sup 14.
For NC(=O)C1CC(=O)N(Cc2ccc3c(c2)OCO3)C(=Nc2ccccc2)S1 (stereo not drawn) the results were Cneo AK release 2, rRNA inh HTS -18*, S100A4 inh HTS -4, SIRT5 inh -7, Statin myotox sup 53 and PGC1a acetyl inh -2.
Screening COc1ccc(N2CCN(c3nc4c(c(=O)n(C)c(=O)n4C)n3Cc3ccccc3)CC2)cc1 returned Cneo AK release 4, Statin myotox sup 16 and PGC1a acetyl inh -11.
Screening O=C(N/N=C/c1ccccc1C(F)(F)F)c1ccc(O)cc1 returned rRNA inh HTS -29*, S100A4 inh HTS 1, SIRT5 inh 1 and PGC1a acetyl inh 0.
For Cc1ccccc1CNC(=O)c1ccccc1NS(C)(=O)=O the results were rRNA inh HTS 7, S100A4 inh HTS -8 and SIRT5 inh 27*.
For COc1cccc(Cl)c1NC(=O)N1CCN(c2ccnc3cc(Cl)ccc23)CC1 the results were rRNA inh HTS -32*, S100A4 inh HTS -2 and SIRT5 inh -2.
For CCCC#Cc1ccc2c(c1)O[C@H](CN(C)C(=O)c1ccccc1F)[C@H](C)CN([C@@H](C)CO)S2(=O)=O the results were Cneo AK release 6, rRNA inh HTS 1, S100A4 inh HTS 10, SIRT5 inh 19*, Statin myotox sup -13 and PGC1a acetyl inh -4.
For COc1ccc2c3c(n(C)c2c1)[C@H](CO)NCC31CN(Cc2cc(-c3ccccc3)on2)C1 the results were rRNA inh HTS -8, S100A4 inh HTS -19 and PGC1a acetyl inh -27.
Screening C[C@@H]1CN([C@@H](C)CO)C(=O)c2cccc(NS(C)(=O)=O)c2O[C@@H]1CN(C)C(=O)Nc1ccccc1 returned Cneo AK release -2, rRNA inh HTS 1, S100A4 inh HTS 9, SIRT5 inh -2, Statin myotox sup 7 and PGC1a acetyl inh -1.
For Cc1cccc(CS(=O)(=O)c2nnc([C@H](Cc3ccccc3)NC(=O)OC(C)(C)C)o2)c1 the results were Cneo AK release -1, Statin myotox sup -122 and PGC1a acetyl inh 60*.

Screens from PubChem.
